Experiment [1] deals with MDA-MB-468. The experiment is described as follows: Antiproliferative activity against human MDA-MB-468 cell line. The experiment is classed as functional. Summed up: (§1)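 Cells kept in RPMI 1640 with 2 mM L-glutamine and 10% fetal calf serum, 37 °C, 5% CO₂, passaged twice weekly. 5 × 10³ cells/well allowed 24 h to adhere, then exposed 72 h to compound at final 0.1 nM–100 µM (n = 8). MTT read-out: MTT 400 µg/mL for 4 h at 37 °C, formazan dissolved in DMSO/glycine buffer pH 10.5, absorbance 550 nm; GI50 derived.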

The test system of a further experiment is MCF7. The experiment is described as follows: Antiproliferative activity against human MCF7 cell line. The experiment is classed as functional. The method, boiled down:
as §1

Experiment [2] relates to Panel NCI-60 (60 carcinoma cell lines). Description: Antiproliferative activity against human NCI60 cell line. The experiment is classed as functional.
In experiment [3] the test system is MDA-MB-468. Description: Antiproliferative activity against human MDA-MB-468 cell line in presence of 10 nM TBDD. The experiment is classed as functional. The method, boiled down: (§2)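 MDA-MB-468 cells, 5 × 10³/well, allowed 24 h to adhere, then co-exposed 72 h to isoflavone (final 0.1 nM–100 µM, n = 8) plus TBDD at final 10 nM (n = 4). Viability measured by MTT (400 µg/mL, 4 h, 37 °C), formazan dissolved in DMSO/glycine pH 10.5, absorbance 550 nm.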

For the next experiment, the system named is HT-29. Description: Antiproliferative activity against human HT29 cell line. The experiment is classed as functional. The method, boiled down: as §1
A further experiment relates to HCT-116. Description: Antiproliferative activity against human HCT116 cell line. The experiment is classed as functional. The method, boiled down:
as §1

The subject of experiment [4] is MDA-MB-468. Description: Cytotoxicity against human MDA-MB-468 cell line at 3 uM in presence of TBDD. The experiment is classed as functional, cell-based. The method, boiled down:
as §2

For another experiment, the target named is T1, Cytochrome P450 1A1 (Homo sapiens, UniProt P04798).
T1 sequence (P04798 whole entry): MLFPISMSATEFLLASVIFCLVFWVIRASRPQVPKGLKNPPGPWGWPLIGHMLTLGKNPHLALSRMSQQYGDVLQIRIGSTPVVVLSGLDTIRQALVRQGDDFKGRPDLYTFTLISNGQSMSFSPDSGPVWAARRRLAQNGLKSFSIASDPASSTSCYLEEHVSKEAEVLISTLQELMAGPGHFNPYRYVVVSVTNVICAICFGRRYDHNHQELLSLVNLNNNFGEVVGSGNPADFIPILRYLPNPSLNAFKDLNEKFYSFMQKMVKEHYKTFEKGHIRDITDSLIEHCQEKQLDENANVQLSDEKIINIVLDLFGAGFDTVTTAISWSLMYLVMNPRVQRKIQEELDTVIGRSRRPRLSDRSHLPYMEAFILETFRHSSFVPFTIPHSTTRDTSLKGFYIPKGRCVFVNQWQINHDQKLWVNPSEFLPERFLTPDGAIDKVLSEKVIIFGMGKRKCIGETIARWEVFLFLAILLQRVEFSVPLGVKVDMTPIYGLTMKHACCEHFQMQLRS
Description: Inhibition of CYP1A1 by EROD assay. The experiment is classed as ADME. The method, boiled down:
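EROD fluorometric assay. Recombinant CYP1A1 microsomes (0.1 mg/mL) in 100 mM Tris-HCl pH 7.4 with 50 µM MgCl₂ and 100 µM 7-ethoxyresorufin, with compound at 1, 10 or 100 µM. Preincubated 5 min at 37 °C, started with 500 µM NADPH, run 15 min at 37 °C, stopped with ice-cold acetonitrile. Resorufin read at ex 530/em 585 nm against a standard curve; no-microsome and DMSO controls.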

The test system of another experiment is MDA-MB-435. Description: Antiproliferative activity against human MDA-MB-435 cell line expressing ARNT splice variant.

The term GI50 denotes the concentration that inhibits growth by half. What is called IC50 is the point on the concentration scale where inhibition reaches its midpoint. Higher therefore signals weaker potency.

Calls of active or inactive are those of the source. The rule behind the calls is not given here.

On to `O=c1c(-c2ccc3c(c2)OCO3)coc2ccc(F)cc12`, for which the GI50 with MDA-MB-468 [1] came out at 1.5 µM; in the experiment on MCF7, 60 µM; in experiment [2], 50 µM; in the experiment with MDA-MB-468 [3], 2 µM.
Turning to `O=c1c(-c2ccc(Br)cc2)coc2ccccc12`, in [2], the GI50 turned out to be 50 µM.
On to `Cc1cc(-c2nc3cc(F)ccc3s2)ccc1N`, for which the GI50 with MDA-MB-468 [1] is less than 0.0001 µM; with MCF7, less than 0.0001 µM; with HT-29, 63 µM; in the experiment with HCT-116, 16 µM.
`Nc1ccc(-c2coc3ccc(F)cc3c2=O)cc1`: the GI50 turned out to be 4.8 µM in the experiment with MDA-MB-468 [1]; 8.8 µM with MCF7; 6.1 µM with HT-29; 8.5 µM in the experiment with HCT-116; 50 µM in experiment [2].
`O=c1c(-c2ccc(Cl)cc2)coc2ccccc12` had a GI50 in [2] of 50 µM.
Regarding `COc1ccc(-c2coc3c(F)c(F)ccc3c2=O)cc1OC`, the GI50 is 21.6 µM in the experiment on MDA-MB-468 [1]; 47.2 µM with MCF7; 31.7 µM in the experiment with HT-29; 26 µM in the experiment with HCT-116; 50 µM in experiment [2]; less than 1 µM in the experiment on MDA-MB-468 [3].
Take `O=c1c(-c2cccc([N+](=O)[O-])c2)coc2ccccc12`: the GI50 in [2] amounted to 50 µM.
`COc1ccc(-c2coc3c(F)cccc3c2=O)cc1OC`: the GI50 is 41.9 µM in the experiment on MDA-MB-468 [1]; 75.5 µM in the experiment with MCF7; 88 µM in the experiment with HT-29; 67.8 µM in the experiment on HCT-116; 50 µM in experiment [2]; less than 1 µM in the experiment on MDA-MB-468 [3]. In addition, the outcome in the experiment on MDA-MB-468 [4] was Active.
With `COc1ccc(-c2coc3ccc(F)cc3c2=O)cc1OC`, the GI50 with MDA-MB-468 [1] was 0.9 µM; with MCF7, 93.1 µM; in the experiment with HT-29, 88.2 µM; in the experiment on HCT-116 it was 65.3 µM; in experiment [2], 50 µM; in the experiment on MDA-MB-468 [3], less than 1 µM. The compound also came in with a GI50 in the experiment on MDA-MB-435 of more than 30 µM. Further, the IC50 on Cytochrome P450 1A1 is less than 100 µM.
With `COc1cccc(-c2coc3ccccc3c2=O)c1`, the GI50 in the experiment on MDA-MB-468 [1] was 29 µM; in the experiment with MCF7 it was more than 100 µM; in the experiment with HT-29, 88 µM; with HCT-116, more than 100 µM; in experiment [2], 50 µM; with MDA-MB-468 [3], less than 1 µM.
For the compound `COc1ccc(-c2nc3cc(F)ccc3s2)cc1OC`, the GI50 is less than 0.0001 µM with MDA-MB-468 [1], 0.008 µM in the experiment on MCF7, 2.6 µM with HT-29 and 5.4 µM in the experiment with HCT-116.
For the compound `COc1ccc(-c2coc3cc(F)ccc3c2=O)cc1OC`, the GI50 is 58.9 µM in the experiment on MDA-MB-468 [1]; 90.6 µM in the experiment on MCF7; 87 µM in the experiment with HT-29; 80.2 µM in the experiment with HCT-116; 50 µM in experiment [2]; less than 1 µM in the experiment with MDA-MB-468 [3]. This compound also returned an IC50 at Cytochrome P450 1A1 of less than 100 µM. Moreover, in the experiment on MDA-MB-468 [4], the outcome was Active.
Consider `COc1ccc(-c2coc3ccccc3c2=O)cc1OC`, for which the GI50 is 66.5 µM in the experiment on MDA-MB-468 [1]; 88.1 µM in the experiment with MCF7; more than 100 µM in the experiment with HT-29; more than 100 µM in the experiment with HCT-116; 50 µM in experiment [2]; less than 1 µM with MDA-MB-468 [3].
Take `COc1ccc(-c2coc3cc(F)ccc3c2=O)cc1`: the GI50 is 9.9 µM in the experiment with MDA-MB-468 [1]; 43.8 µM in the experiment on MCF7; 17.6 µM with HT-29; 8.5 µM in the experiment on HCT-116; 50 µM in [2]; more than 30 µM in the experiment on MDA-MB-435.
For `COc1ccc(-c2coc3cc(F)c(F)cc3c2=O)cc1OC`, the GI50 was 17.2 µM with MDA-MB-468 [1]; 41.5 µM in the experiment on MCF7; 22.6 µM with HT-29; 39.7 µM in the experiment on HCT-116; 50 µM in [2]; more than 30 µM in the experiment with MDA-MB-435.
In turn, `COc1ccc(-c2coc3ccc(F)cc3c2=O)cc1` displayed a GI50 in [2] of 50 µM. The compound also had an IC50 at Cytochrome P450 1A1 of less than 100 µM.
Turning to `Nc1ccc(-c2coc3cc(F)ccc3c2=O)cc1`, the GI50 in the experiment with MDA-MB-468 [1] was determined as 6.4 µM; with MCF7, 7.9 µM; with HT-29, 8.6 µM; in the experiment with HCT-116, 7.2 µM; in experiment [2], 50 µM.
Turning to `COc1ccc(-c2coc3c(F)cc(F)cc3c2=O)cc1OC`, the GI50 with MDA-MB-468 [1] is 6.3 µM; in the experiment on MCF7, 46.7 µM; in the experiment with HT-29 it was 7.2 µM; with HCT-116 it was 8.1 µM; in experiment [2], 50 µM; in the experiment on MDA-MB-435, more than 30 µM.
With `Nc1ccc(-c2coc3ccccc3c2=O)cc1`, the 50% growth inhibitory concentration (GI50) worked out at 6 µM in the experiment with MDA-MB-468 [1]; 64.9 µM in the experiment with MCF7; 8.1 µM in the experiment on HT-29; 17.3 µM in the experiment with HCT-116; 50 µM in experiment [2].
